This is a sample that favours compounds with a hit; in the whole collection about 2.4% have one here.
VIM-2 inh = inhibitors of Pseudomonas aeruginosa VIM-2 metallo-beta-lactamase. purified VIM-2, nitrocefin hydrolysis, epi-absorbance fluorescence. inhibition, % at 5.6 µM. actives 0.89% (n = 290,000). AID 1527;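 active = inhibition above the mean of all tested compounds plus 3 SD, cutoff set per screening run, cut at about 7.5% in these data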;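 also: red hydrolysis product quenches plate fluorescence so inhibitors raise well fluorescence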
sPLA2-III inh = Blocks human group III sPLA2 activity | Q9NZ20 | QFRET BODIPY PC-A2 liposome hydrolysis, fluorescence | inhibition, % at 12.2 µM | actives 0.56% (n = 370,000) | AID 743126;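 active = inhibition above mean plus 3 SD of compounds lying within the high and low control bounds, cut at about 19% in these data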
Target sequence (Q9NZ20 whole entry, looked up): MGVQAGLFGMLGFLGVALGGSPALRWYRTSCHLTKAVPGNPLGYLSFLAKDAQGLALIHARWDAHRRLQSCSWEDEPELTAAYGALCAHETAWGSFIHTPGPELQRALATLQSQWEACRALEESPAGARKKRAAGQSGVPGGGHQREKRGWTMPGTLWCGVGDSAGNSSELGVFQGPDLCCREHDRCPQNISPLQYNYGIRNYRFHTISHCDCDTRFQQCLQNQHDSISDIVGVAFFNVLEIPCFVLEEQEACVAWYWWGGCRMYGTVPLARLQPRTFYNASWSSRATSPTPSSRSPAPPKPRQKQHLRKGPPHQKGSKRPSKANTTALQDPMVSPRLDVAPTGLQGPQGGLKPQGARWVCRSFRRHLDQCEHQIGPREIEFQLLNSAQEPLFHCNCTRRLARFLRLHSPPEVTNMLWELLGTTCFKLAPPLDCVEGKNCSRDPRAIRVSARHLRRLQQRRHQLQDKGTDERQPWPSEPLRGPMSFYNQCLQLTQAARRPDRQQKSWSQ
IMP-1 inh-1 = inhibitors of Pseudomonas aeruginosa IMP-1 metallo-beta-lactamase. purified IMP-1, nitrocefin hydrolysis, epi-absorbance fluorescence. inhibition, % at 5.6 µM. actives 0.45% (n = 290,000);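 active = inhibition above the mean plus 3 SD of all compounds in the same screening run, cut at about 4.5% in these data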
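System: Purified recombinant IMP-1 metallo-beta-lactamase enzyme | Measured by: Fluorescence quenching readout, ex 480/em 530 nm | Replication: Singlicate | Incubation: 15 min preincubation plus 25 min reaction at 25 °C | Evaluation: Percent inhibition from optical density relative to buffer-blank wells | Benchmarks: DMSO with and without IMP-1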
PfM18AAP inh = PfM18AAP enzyme inhibition | actives 1.2% (n = 290,000) | inhibition, % at 7.35 µM | recombinant PfM18AAP, H-Glu-NHMec fluorogenic cleavage;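 active = inhibition above the campaign mean inhibition over all tested compounds plus 3 SD, cut at about 28% in these data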
IMP-1 inh-2 = selectivity counter-screen for VIM-2 inhibitors: IMP-1 metallo-beta-lactamase inhibitors; inhibition, % at 5.6 µM; 1,300 tested, under 10 active; purified IMP-1, nitrocefin hydrolysis, epi-absorbance fluorescence; shares compounds with VIM-2 inh; call rule not given here
VIM-2 FRET inh = counter-screen for VIM-2 inhibitors: epi-absorbance artifacts via FRET; actives 23% (n = 1,300); purified VIM-2, CCF2 FRET substrate hydrolysis; inhibition, % at 5.6 µM; AID 1857; shares compounds with VIM-2 inh;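 active = inhibition above the mean of all tested compounds plus 3 SD, cut at about 19% in these data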
TEM-1 counter = selectivity counter-screen for VIM-2 inhibitors: E. coli TEM-1 inhibitors; Purified TEM-1, nitrocefin hydrolysis, epi-absorbance fluorescence; actives 3% (n = 1,300); shares compounds with VIM-2 inh; inhibition, % at 5.6 µM;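 active = inhibition above that campaign's mean inhibition plus 3 SD, cut at about 0.46% in these data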
VIM-2 confirm 2 = confirmation of P. aeruginosa VIM-2 metallo-beta-lactamase inhibitors. purified VIM-2, nitrocefin hydrolysis, epi-absorbance. shares compounds with VIM-2 inh. inhibition, % at 5.6 µM. actives 96% (n = 1,300);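 active = inhibition of the VIM-2 beta-lactamase enzyme above about 11% from the earlier first-round screen, limit read from the data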
Hits are given with their value.

`Cc1cc(OC(C)C(=O)NCCCn2ccnc2)c2c(C)c(C)c(=O)oc2c1` (stereo not given) gave VIM-2 inh 64, sPLA2-III inh inactive, IMP-1 inh-1 inactive, PfM18AAP inh inactive, IMP-1 inh-2 inactive, VIM-2 FRET inh inactive, TEM-1 counter inactive and VIM-2 confirm 2 74.
`CCN(CC)C(=O)CSc1nnc(-c2ccc(C(C)(C)C)cc2)n1-c1ccc(Cl)cc1` gave sPLA2-III inh inactive.
For O=C(O)c1[nH]c2ccc(Br)cc2c1CCN1C(=O)c2cccc([N+](=O)[O-])c2C1=O the results were VIM-2 inh 61, sPLA2-III inh inactive, IMP-1 inh-1 inactive, PfM18AAP inh inactive, IMP-1 inh-2 inactive, VIM-2 FRET inh 79, TEM-1 counter inactive and VIM-2 confirm 2 68.
`COc1ccc(CN(C)C(=O)C2CCCN(c3nc4ccccc4o3)C2)cc1` (stereo not given) gave sPLA2-III inh inactive.
CCC[C@@H](CNC)NC[C@H](Cc1ccccc1)NCCCCc1ccccc1 was read as VIM-2 inh 55.6, sPLA2-III inh inactive, IMP-1 inh-1 inactive, PfM18AAP inh inactive, IMP-1 inh-2 inactive, VIM-2 FRET inh inactive, TEM-1 counter inactive and VIM-2 confirm 2 65.8.
For Cc1ccc(C(=O)N/N=C/c2ccc(-c3ccccc3[N+](=O)[O-])o2)cn1 the results were VIM-2 inh inactive, sPLA2-III inh inactive, IMP-1 inh-1 inactive and PfM18AAP inh inactive.
For COc1ccc(C(C)NC(=S)NC2CCCC2)cc1OC (stereo not given) the results were VIM-2 inh inactive, sPLA2-III inh inactive, IMP-1 inh-1 inactive and PfM18AAP inh inactive.
C=C(C)CSc1cc(C)c(C#N)c2nc3ccccc3n12 was read as VIM-2 inh 17, sPLA2-III inh inactive, IMP-1 inh-1 inactive, PfM18AAP inh inactive, IMP-1 inh-2 inactive, VIM-2 FRET inh inactive, TEM-1 counter inactive and VIM-2 confirm 2 21.
CCOC(=O)N1CCN(C(c2ccnc3ccccc23)c2nnnn2-c2ccc3c(c2)OCCO3)CC1 (stereo not given) was read as sPLA2-III inh inactive.
`O=C(O)c1c(C(=O)O)c(-c2ccc(Br)cc2)n2c1CSC2` gave VIM-2 inh 43, sPLA2-III inh inactive, IMP-1 inh-1 inactive, PfM18AAP inh inactive, IMP-1 inh-2 inactive, VIM-2 FRET inh 68, TEM-1 counter inactive and VIM-2 confirm 2 50.
Screening O=C(CCN1C(=O)/C(=C/c2ccccc2F)SC1=S)NCCCn1ccnc1 returned VIM-2 inh 36.5, sPLA2-III inh inactive, IMP-1 inh-1 inactive, PfM18AAP inh inactive, IMP-1 inh-2 inactive, VIM-2 FRET inh 44.0, TEM-1 counter inactive and VIM-2 confirm 2 41.4.
`Cc1cccn2c(=O)c3cc(C(=O)NCC4CCCO4)c(=N)n(C4CCCCC4)c3nc12` (stereo not given) gave VIM-2 inh 8.0, sPLA2-III inh inactive, IMP-1 inh-1 inactive and PfM18AAP inh inactive.
COC(=O)CN(Cc1cn(Cc2ccccc2)nn1)S(=O)(=O)c1ccccc1Br was read as sPLA2-III inh inactive.
For COC(=O)[C@H](C)NC(=O)[C@H](CC(C)C)NC(=O)OC(C)(C)C the results were sPLA2-III inh inactive.
For Cc1c(CC(=O)O)c(=O)oc2c(C)c(OCc3ccccc3)ccc12 the results were VIM-2 inh inactive, sPLA2-III inh inactive, IMP-1 inh-1 inactive and PfM18AAP inh inactive.
O=C(OC1CCCCC1)c1cc2ccccc2oc1=O was read as VIM-2 inh inactive, sPLA2-III inh inactive, IMP-1 inh-1 inactive and PfM18AAP inh inactive.
Screening Cn1c(C(=O)NCCCN2CCN(c3ccccc3F)CC2)cc2c(=O)n(C)c3ccccc3c21 returned VIM-2 inh 15, sPLA2-III inh inactive, IMP-1 inh-1 inactive, PfM18AAP inh inactive, IMP-1 inh-2 inactive, VIM-2 FRET inh inactive, TEM-1 counter inactive and VIM-2 confirm 2 25.
Screening CC(=O)Nc1cccc(-c2nnc(SCC(=O)n3c4c(c5ccccc53)CCCC4)n2C)c1 returned VIM-2 inh 15.5, sPLA2-III inh inactive, IMP-1 inh-1 inactive, PfM18AAP inh inactive, IMP-1 inh-2 inactive, VIM-2 FRET inh inactive, TEM-1 counter inactive and VIM-2 confirm 2 inactive.

Assay outcomes (PubChem BioAssay)
